In brackets after ≈: the same amount, converted by molar mass.

MIC90, MIC and MIC50 data for five compounds are collected here from ChEMBL document CHEMBL1134174, “Anti-Helicobacter pylori agents endowed with H2-antagonist properties” (2001).

What all share (type): functional
The test system of test [1] is Helicobacter pylori. Kind of test: Minimal concentration needed to inhibit 90% of Helicobacter pylori strain. In outline: (§1)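 Agar dilution MICs on 20 clinical H. pylori strains, two metronidazole resistant, in Columbia agar with horse serum and yeast extract. DMSO solutions diluted twofold serially in agar. Inocula at 0.5 McFarland in Wilkins Chalgren broth, incubated 37 C for 72 h, 10% CO2, microaerobic. MIC50/MIC90 taken as the lowest concentration inhibiting 50% or 90% of strains.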

Test [2] concerns Helicobacter pylori. Kind of test: Minimal concentration needed to inhibitH. pylori strain.
The subject of test [3] is Helicobacter pylori. Kind of test: Minimal concentration needed to inhibit 50% of Helicobacter pylori strain. In outline:
as §1

Test [4] has as its system Helicobacter pylori. Briefly: Inhibitory activity was determined against 102R strain of Helicobacter pylori.
The subject of test [5] is Helicobacter pylori. Briefly: Inhibitory activity was determined against NCTC-11637 strain of Helicobacter pylori.
The subject of test [6] is Helicobacter pylori. Briefly: Minimal concentration needed to inhibit Helicobacter pylori strain.

Regarding `N#C/N=[N+](\[O-])c1ccc(C(=O)NCCCC/N=C(\NC#N)NCCCOc2cccc(CN3CCCCC3)c2)cc1`, the MIC90 with Helicobacter pylori [1] amounted to 4 µg/mL (≈ 7.15 µM). The figures for the MIC in the test on Helicobacter pylori [2], with Helicobacter pylori [4] and against Helicobacter pylori [5] were 0.25 µg/mL (≈ 0.447 µM), 8 µg/mL (≈ 14.3 µM) and 4 µg/mL (≈ 7.15 µM), respectively. The compound further returned an MIC50 against Helicobacter pylori [3] of 2 µg/mL (≈ 3.57 µM).
For `N#C/N=[N+](\[O-])c1ccc(C(=O)NCCCCCC/N=C(\NC#N)NCCCOc2cccc(CN3CCCCC3)c2)cc1`, the MIC90 with Helicobacter pylori [1] was determined as 2 µg/mL (≈ 3.4 µM). For the same compound, the MIC came out at 0.25 µg/mL (≈ 0.425 µM) in the test on Helicobacter pylori [2], 2 µg/mL (≈ 3.4 µM) in the test with Helicobacter pylori [4] and 1 µg/mL (≈ 1.7 µM) in the test on Helicobacter pylori [5]. For the same compound, the MIC50 in the test with Helicobacter pylori [3] was determined as 1 µg/mL (≈ 1.7 µM).
`N#C/N=[N+](\[O-])c1ccc(C(=O)O)cc1` had an MIC90 with Helicobacter pylori [1] of 0.031 µg/mL (≈ 0.162 µM). Moreover, the minimum inhibitory concentration (MIC) with Helicobacter pylori [2] is under 0.0039 µg/mL; against Helicobacter pylori [4] it was 0.031 µg/mL (≈ 0.162 µM); against Helicobacter pylori [5] it was 0.0078 µg/mL (≈ 0.0408 µM). This compound displayed an MIC50 with Helicobacter pylori [3] of 0.016 µg/mL (≈ 0.0837 µM).
Compound `Cc1ncc([N+](=O)[O-])n1CCO` [METRONIDAZOLE] had an MIC90 in the test with Helicobacter pylori [1] of 8 µg/mL (≈ 46.7 µM). Also, the MIC with Helicobacter pylori [2] came out at 0.031 µg/mL (≈ 0.181 µM); in the test on Helicobacter pylori [4] it was 8 µg/mL (≈ 46.7 µM); against Helicobacter pylori [5], 16 µg/mL (≈ 93.5 µM). In the test with Helicobacter pylori [3], the MIC50 stood at 0.25 µg/mL (≈ 1.46 µM).
Turning to `N#C/N=[N+](\[O-])c1ccc(C(=O)NCC/N=C(\NC#N)NCCCOc2cccc(CN3CCCCC3)c2)cc1`, the MIC90 in the test on Helicobacter pylori [1] was found to be 16 µg/mL (≈ 30.1 µM). Besides, the figures for the minimum inhibitory concentration (MIC) against Helicobacter pylori [6], against Helicobacter pylori [4] and in the test on Helicobacter pylori [5] were 0.25 µg/mL (≈ 0.47 µM), 8 µg/mL (≈ 15 µM) and 16 µg/mL (≈ 30.1 µM), respectively. This compound also registered an MIC50 against Helicobacter pylori [3] of 8 µg/mL (≈ 15 µM).

Broadly, the MIC90 is an inhibitory concentration at the 90% level, which refers to growth in some studies and to a panel of isolates in others. Higher therefore signals weaker potency. The MIC is the least concentration at which growth counts as inhibited. The low end stands for greater potency, the high end for weaker potency. The MIC50 is an inhibitory concentration at the 50% level, which refers to growth in some studies and to a panel of isolates in others. Lower therefore signals greater potency.
